Assay results as given in ChEMBL document CHEMBL5352420, “Enantioselective synthesis of 4-amino-3,4-dihydrocoumarins and their non-cyclic hydroxyester precursors: Biological evaluation for the treatment of glioblastoma multiforme” (Eur J Med Chem, 2022).
pIC50: −log10 of the molar value. Activity calls are given as the source filed them. The rule behind the calls is not given here.

How the values were obtained:
[1] = Cytotoxicity against mouse N13 cells assessed as cell viability at 0.4 uM incubated for 24 hrs by MTT assay relative to control; format: functional; settings: read-out: Activity
Outline: (§1)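 MTT assay (mitochondrial activity). Cells grown at 37 °C, humidified 5% CO2: N13 in RPMI, F98 in DMEM.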

[2] = Cytotoxicity against mouse N13 cells assessed as cell growth inhibition incubated for 24 hrs by MTT assay; format: functional, cell-based; settings: N13, 24 h; outline: as §1
[3] = tested on: F98; experiment: Cytotoxicity against rat F98 cells assessed as cell viability at 0.4 uM incubated for 24 hrs by MTT assay relative to control; format: functional; settings: read-out: Activity; outline: as §1
[4] = tested on: F98; experiment: Cytotoxicity against rat F98 cells assessed as cell growth inhibition incubated for 24 hrs by MTT assay; format: functional, cell-based; settings: F98, 24 h; outline: as §1
[5] = tested on: F98; experiment: Cytotoxicity against rat F98 cells assessed as cell viability at 0.36 uM incubated for 24 hrs by MTT assay relative to control; format: functional; settings: read-out: Activity; outline: as §1
[6] = Cytotoxicity against mouse N13 cells assessed as cell viability at 0.36 uM incubated for 24 hrs by MTT assay relative to control; format: functional; settings: read-out: Activity; outline: as §1
[7] = tested on: F98; experiment: Cytotoxicity against rat F98 cells assessed as cell viability at 0.28 uM incubated for 24 hrs by MTT assay relative to control; format: functional; settings: read-out: Activity; outline: as §1
[8] = Cytotoxicity against mouse N13 cells assessed as cell viability at 0.28 uM incubated for 24 hrs by MTT assay relative to control; format: functional; settings: read-out: Activity; outline: as §1
[9] = tested on: F98; experiment: Cytotoxicity against rat F98 cells assessed as cell viability at 0.34 uM incubated for 24 hrs by MTT assay relative to control; format: functional; settings: read-out: Activity; outline: as §1
[10] = Cytotoxicity against mouse N13 cells assessed as cell viability at 0.34 uM incubated for 24 hrs by MTT assay relative to control; format: functional; settings: read-out: Activity; outline: as §1
[11] = Cytotoxicity against mouse N13 cells assessed as cell viability at 0.5 uM incubated for 24 hrs by MTT assay relative to control; format: functional; settings: read-out: Activity; outline: as §1
[12] = tested on: F98; experiment: Cytotoxicity against rat F98 cells assessed as cell viability at 0.5 uM incubated for 24 hrs by MTT assay relative to control; format: functional; settings: read-out: Activity; outline: as §1
[13] = tested on: N13; experiment: Induction of apoptosis in mouse N13 cells assessed as accumulation at sub G0/G1 phase at 100 ug/ml incubated for 24 hrs by flow cytometry; format: functional, cell-based; settings: dose 100.0 µg/ml
Outline: (§2)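 N13 or F98 cells exposed to 100 µg/mL for 24 h, untreated cells as controls. DNA content measured by flow cytometry. The fraction in the sub-G0/1 region taken as apoptotic cells.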

[14] = Toxicity in rat assessed as brain injury administered locally in caudate nucleus of brain measured after 30 days by MRI analysis; format: tissue-based; settings: in vivo, other, 720 h, route it, time 30 day
Outline: (§3)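 Non-tumor-bearing rats given a local injection into the caudate nucleus; PBS injected at the same site as control. Brain injury checked by in vivo MRI up to 30 days. Animals watched for external signs of pain or suffering. Survival monitored for 30 days.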

[15] = Toxicity in rat assessed as signs of suffering administered locally in caudate nucleus of brain measured after 30 days; format: tissue-based; settings: in vivo, other, 720 h, route it, time 30 day; outline: as §3
[16] = tested on: F98; experiment: Antitumor activity against rat F98 cells xenografted in Fisher rat assessed as average tumor volume at 5 mg/kg, IT measured after 2 days by MRI analysis (reference value: 845 mm^3); format: functional; settings: time 2 day
[17] = Toxicity in Fisher rat xenografted with rat F98 cells assessed as animal survival at 5 mg/kg, IT measured for 16 days; format: organism-based; settings: in vivo, other, 384 h, time 16 day
Outline: (§4)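 F98 glioma cells implanted in rats per an earlier protocol. Tumor volume followed by T₂-weighted MRI (9.4 T, turbo-RARE, TE 33 ms, TR 2500 ms) on days 3, 5, 8, 10, 12 and 15. On day 10 (mean tumor about 325 mm³), compound in PBS was given intratumorally at 5 mg/kg; PBS alone was the control. Survival was plotted as Kaplan-Meier.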

[18] = tested on: F98; experiment: Antitumor activity against rat F98 cells xenografted in Fisher rat assessed as necrotic/apoptotic tumor cells at 5 mg/kg, IT measured after 2 days by MRI analysis; format: functional, organism-based; settings: time 2.0 day
[19] = Toxicity in Fisher rat xenografted with rat F98 cells assessed as animal survival at 5 mg/kg, IT measured for 5 days; format: organism-based; settings: in vivo, other, 120 h, time 5 day; outline: as §4
[20] = tested on: F98; experiment: Induction of apoptosis in rat F98 cells assessed as accumulation at sub G0/G1 phase at 100 ug/ml incubated for 24 hrs by flow cytometry relative to control; format: functional; settings: dose 100 µg/ml; outline: as §2
[21] = Toxicity in rat assessed as survival rate administered locally in caudate nucleus of brain measured after 30 days relative to control; format: tissue-based; settings: in vivo, route it, time 30 day
Outline: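 Non-tumor-bearing rats received compound by local injection into the caudate nucleus, with PBS injected into the same region as control. Brains were imaged by in vivo MRI (9.4 T) before and 30 days after injection. Animals were watched for signs of pain, and survival over 30 days was plotted as Kaplan-Meier.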

[22] = tested on: N13; experiment: Cytotoxicity in CM-Dil-labeled mouse N13 cells co-cultured with rat F98 cells assessed as increase in number of mouse N13 cells upto 100 ug/ml measured after 24 hrs by bright-field microscopy; format: functional, cell-based; settings: dose <= 100.0 µg/ml
Outline: (§5)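 Co-culture. N13 cells pre-labelled with the red membrane dye CM-DiI, then seeded together with F98 cells. Cells exposed to 0, 10 or 100 µg/mL for 24 h. Brightfield and fluorescence images taken on a high-content imager. Cell types separated by automatic segmentation on morphology (N13 rounded, F98 elongated) plus label. Cell counts and percentages of each type reported.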

[23] = tested on: F98; experiment: Antitumor activity against rat F98 cells xenografted in Fisher rat assessed as average tumor volume at 5 mg/kg, IT measured after 5 days by MRI analysis; format: functional; settings: time 5 day
[24] = tested on: F98; experiment: Cytotoxicity in rat F98 cells co-cultured with CM-Dil-labeled mouse N13 cells assessed as decrease in number of rat F98 cells measured after 24 hrs by bright-field microscopy; format: functional, cell-based; settings: dose <= 100.0 µg/ml; outline: as §5
[25] = Toxicity in rat assessed as signs of pain administered locally in caudate nucleus of brain measured after 30 days; format: tissue-based; settings: in vivo, other, 720 h, route it, time 30 day; outline: as §3
[26] = Cytotoxicity against mouse N13 cells assessed as cell viability at 0.31 uM incubated for 24 hrs by MTT assay relative to control; format: functional; settings: read-out: Activity; outline: as §1
[27] = tested on: F98; experiment: Cytotoxicity against rat F98 cells assessed as cell viability at 0.31 uM incubated for 24 hrs by MTT assay relative to control; format: functional; settings: read-out: Activity; outline: as §1

CCOC(=O)C[C@@H](N)c1ccccc1O
viability at 0.4 µM [1]: 40%
pIC50 [2]: 3.35
viability at 0.4 µM [3]: 35%
pIC50 [4]: 3.11

CCOC(=O)C[C@H](N)c1cc(OC)ccc1O
viability at 0.36 µM [5]: 5%
viability at 0.36 µM [6]: 70%
pIC50 [2]: 4.40

CCOC(=O)C[C@H](N)c1ccc(OC)cc1O
viability at 0.36 µM [5]: 45%
viability at 0.36 µM [6]: 55%
pIC50 [2]: 3.47
pIC50 [4]: 3.33

CCOC(=O)C[C@H](N)c1cc(Br)cc(OC)c1O
viability at 0.28 µM [7]: 60%
viability at 0.28 µM [8]: 60%
pIC50 [2]: 3.66
pIC50 [4]: 3.77

CCOC(=O)C[C@H](N)c1cc([N+](=O)[O-])ccc1O
viability at 0.34 µM [9]: 20%
pIC50 [2]: 3.18
viability at 0.34 µM [10]: 30%
pIC50 [4]: 2.94

N[C@H]1CC(=O)Oc2ccccc21
pIC50 [2]: 2.80
viability at 0.5 µM [11]: 15%
pIC50 [4]: 3.32
viability at 0.5 µM [12]: 55%

CCOC(=O)C[C@H](N)c1ccccc1O.Cl
viability at 0.4 µM [1]: 0%
Activity [13]: inactive
Activity [14]: Non-Toxic
Activity [15]: Non-Toxic
Activity [16]: 370 mm3
Activity [17]: Non-Toxic
Activity [18]: Active
Activity [19]: Non-Toxic
Activity [20]: 42%
survival at 720 h [21]: 100%
Activity [22]: Active
viability at 0.4 µM [3]: 60%
Activity [23]: 815 mm3
Activity [24]: Dose-Dependent Effect
Activity [25]: Non-Toxic
pIC50 [4]: 3.85

CCOC(=O)C[C@H](N)c1cc(Br)ccc1O
viability at 0.31 µM [26]: 40%
viability at 0.31 µM [27]: 60%
pIC50 [2]: 3.30
pIC50 [4]: 3.68
